Laboratory results as given in article PMC2806602 (The Journal of neuroscience : the official journal of the …, 2009).
Substitutions are numbered along the chain they refer to.

Experiments:
GluRδ2^Lc = molecular target: T1, GluRδ2^Lc (Rattus norvegicus, UniProt Q63226, A654T); assay type: cell-based; conditions: for spontaneously active current relative to baseline with Ba^2+: 0.5 mM Ba^2+ exchanged with 0.5 mM of the divalent cation
T1 sequence (Q63226 24-1007 A654T): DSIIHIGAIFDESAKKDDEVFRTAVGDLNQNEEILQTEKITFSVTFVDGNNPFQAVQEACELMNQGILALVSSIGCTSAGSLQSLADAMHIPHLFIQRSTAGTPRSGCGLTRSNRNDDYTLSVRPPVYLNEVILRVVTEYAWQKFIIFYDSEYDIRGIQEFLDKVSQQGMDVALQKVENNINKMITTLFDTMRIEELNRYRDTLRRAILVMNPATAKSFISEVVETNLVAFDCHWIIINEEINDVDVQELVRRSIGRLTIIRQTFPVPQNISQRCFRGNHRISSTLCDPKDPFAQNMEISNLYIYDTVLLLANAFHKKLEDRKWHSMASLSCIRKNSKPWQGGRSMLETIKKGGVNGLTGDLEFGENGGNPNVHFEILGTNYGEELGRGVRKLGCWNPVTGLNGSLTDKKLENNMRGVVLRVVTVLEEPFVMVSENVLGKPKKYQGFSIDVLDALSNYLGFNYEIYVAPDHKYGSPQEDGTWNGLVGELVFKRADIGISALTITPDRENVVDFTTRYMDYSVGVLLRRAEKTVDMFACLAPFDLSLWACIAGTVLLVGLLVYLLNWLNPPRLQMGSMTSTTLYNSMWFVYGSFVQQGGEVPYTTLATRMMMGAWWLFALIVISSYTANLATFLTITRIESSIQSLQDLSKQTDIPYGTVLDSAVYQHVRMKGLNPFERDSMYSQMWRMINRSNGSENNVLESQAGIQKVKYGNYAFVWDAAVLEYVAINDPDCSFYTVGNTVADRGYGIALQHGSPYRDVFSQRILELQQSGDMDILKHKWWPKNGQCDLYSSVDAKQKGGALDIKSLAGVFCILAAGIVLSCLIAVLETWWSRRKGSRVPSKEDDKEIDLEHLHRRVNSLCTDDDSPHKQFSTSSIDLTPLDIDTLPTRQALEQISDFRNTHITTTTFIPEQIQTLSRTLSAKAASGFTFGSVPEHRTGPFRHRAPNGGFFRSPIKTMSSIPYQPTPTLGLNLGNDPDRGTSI

GluRδ2^Wt = molecular target: T2, GluRδ2^Wt (Rattus norvegicus, UniProt Q63226); experiment: Two-electrode voltage-clamp recordings in Xenopus oocytes expressing GluRδ2^Wt; assay type: cell-based; conditions: 0.5 mM Ba^2+ exchanged with 0.5 mM of the divalent cation
T2 sequence (Q63226 24-1007): T1 sequence (Q63226 24-1007 A654T) with T631A
Procedure, shortened: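 Oocytes injected with wild-type receptor cRNA the day after excision and collagenase treatment. Two-electrode voltage clamp at −40 mV and 23°C, 24–72 h post-injection. Bath: 90 mM NaCl, 3 mM KCl, 0.5 mM BaCl2, 10 mM HEPES, pH 7.6. Ba2+ was replaced by 0.5 mM Mg2+, Zn2+, Mn2+, Sr2+ or Ca2+, or Ca2+ was raised stepwise. Choline or NMDG chloride kept osmolarity and Cl− constant. Baseline was current without Ca2+.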

Compound	modulation of GluRδ2^Lc currents by extracellular Na^+ (GluRδ2^Lc; current-voltage relationship at 0, 30, 60, 90 mM Na^+, -60 to +30 mV)	spontaneously active current relative to baseline with Ba^2+ (GluRδ2^Lc)	effect of divalent cation on currents at GluRδ2^Wt (GluRδ2^Wt)
[Na+] [Na^+]	does not modulate GluRδ2		
[Sr+2] [Sr^2+]		1.33 ± 0.05	no changes were observed
[Zn+2] [Zn^2+]		1.33 ± 0.02	no changes were observed
[Mg+2] [Mg^2+]		1.06 ± 0.01	
[Mn+2] [Mn^2+]		2.66 ± 0.13	no changes were observed
